The values that follow come from ChEMBL document CHEMBL4184316 (J Med Chem, 2018).

One data set relates to K562. Description: Antiproliferative activity against human K562 cells after 48 hrs by MTT assay. The format is functional, cell-based. In a few lines:
(§1)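 Cells exposed to a range of concentrations for 48 h; proliferation by MTT. Mean ± SEM of six independent experiments. Resistant lines (HL-60/ADR, K562/ADR) held in ADR (printed as 1 μmol/mL) for 10–28 days, then 10 days drug-free before use. SW1990 and SH-SY5Y in DMEM + 10% FBS; leukemia lines in medium with 12% FBS. Vehicle 0.1% DMSO.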

Data set [1] can be described thus: Toxicity in zebrafish embryo xenografted with human HL60 cells assessed as mortality at 20 ug/ml relative to control. The format is organism-based, Danio rerio. As to conditions: read-out: Activity. In a few lines: (§2)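 Zebrafish embryos at 2 dpf were injected in the yolk sac with about 300 HL60 cells prelabelled with CM-Dil. Nine injected groups were then exposed to drug at a range of dosages for 3 days, with saline as the negative control. Survival and mortality were scored against the control group, and treated versus control animals were compared by Kaplan–Meier analysis.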

The subject of data set [2] is HL-60. Description: Antitumor activity against human HL60 cells xenografted in zebrafish embryo assessed as inhibition of cell proliferation at 10 ug/ml measured after 3 days of incubation by CM-Dil staining-based microscopic method relative to control. The format is functional. Put shortly: (§3)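 HL60 cells labelled with CM-Dil; about 300 cells injected into yolk sac of embryos at 2 dpf. Embryos kept in compound (1, 3, 10 μg/mL), cytarabine 200 μg/mL or saline for 3 days. Embryos showing dissemination counted by microscopy, 15 larvae per group. Average ± SD of three independent assays; unpaired Student's t test.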

For data set [3], the system named is HL-60. As to the kind of experiment: Antitumor activity against human HL60 cells xenografted in zebrafish embryo assessed as decrease in cell dissemination measured after 3 days of incubation by CM-Dil staining-based microscopic method. It counts as functional. In a few lines: as §3
Data set [4] in a line: (§4) Antiproliferative activity against human K562/G cells after 48 hrs by MTT assay. The format is functional, cell-based. As to conditions: K562, 48 h. Put shortly:
as §1

For the next data set, the species on record is Homo sapiens. The data set is described as §4. The format is functional, cell-based. Put shortly:
as §1

Data set [5] deals with HL-60. Description: Antiproliferative activity against human HL60 cells after 48 hrs by MTT assay. The format is functional, cell-based. In a few lines:
as §1

The next data set deals with HL60/ADR. Description: Antiproliferative activity against human HL60/ADR cells after 48 hrs by MTT assay. The format is functional, cell-based. In a few lines: as §1
Data set [6] in a line: Toxicity in zebrafish embryo xenografted with human HL60 cells assessed as survival rate at <= 10 ug/ml treated for 3 days relative to control. It counts as organism-based, Danio rerio. In a few lines: as §2
In data set [7] the test system is HL-60. Description: Antitumor activity against human HL60 cells xenografted in zebrafish embryo assessed as inhibition of cell migration at 10 ug/ml measured after 3 days of incubation by CM-Dil staining-based microscopic method relative to control. The format is functional. In a few lines: as §3
A further data set concerns SW1990. As to the kind of experiment: Antiproliferative activity against human SW1990 cells after 48 hrs by MTT assay. It counts as functional, cell-based. In a few lines:
as §1

The test system of another data set is SH-SY5Y. Description: Antiproliferative activity against human SH-SY5Y cells after 48 hrs by MTT assay. It counts as functional, cell-based. Put shortly:
as §1

The next data set concerns K562/Adr. Description: Antiproliferative activity against human K562/ADR cells after 48 hrs by MTT assay. The format is functional, cell-based. In a few lines:
as §1

The subject of data set [8] is HL-60. As to the kind of experiment: Effect on PKM2 levels in human HL60 cells at 2.5 to 10 uM after 20 hrs by Western blot method. It counts as functional, cell-based.
For data set [9], the system named is HL-60. Description: Antiproliferative activity against human HL60 cells at 5 to 20 uM after 24 hrs in presence of shControl by MTT assay. It counts as functional, cell-based. Put shortly: (§5)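 HL60 transduced with lentiviral shPKM2 or shControl (5 μg/mL Polybrene), selected 72 h in 1 μg/mL puromycin. Stable lines treated with compound or DMSO for 24 h, then viability assayed.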

Data set [10] has as its system HL-60. As to the kind of experiment: Antiproliferative activity against human HL60 cells at 5 to 20 uM after 24 hrs in presence of shPKM2 by MTT assay. The format is functional, cell-based. Put shortly:
as §5

Data set [11] has as its target T1, Pyruvate kinase PKM (Homo sapiens, UniProt P14618). As to the kind of experiment: Binding affinity to PKM2 in human HL60 cells at 20 uM after overnight incubation by silver staining-based streptavidin-agarose pull-down assay. The format is cell-based. In a few lines:
(§6)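 HL60 lysate incubated overnight at 4 °C with biotinylated probe, with or without excess free parent compound for competition. Pull-down on streptavidin-agarose, then SDS-PAGE with silver staining, or Western blot with anti-PKM2. Repeated at least three times.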
Target sequence in this assay (P14618 2-531 limits assumed): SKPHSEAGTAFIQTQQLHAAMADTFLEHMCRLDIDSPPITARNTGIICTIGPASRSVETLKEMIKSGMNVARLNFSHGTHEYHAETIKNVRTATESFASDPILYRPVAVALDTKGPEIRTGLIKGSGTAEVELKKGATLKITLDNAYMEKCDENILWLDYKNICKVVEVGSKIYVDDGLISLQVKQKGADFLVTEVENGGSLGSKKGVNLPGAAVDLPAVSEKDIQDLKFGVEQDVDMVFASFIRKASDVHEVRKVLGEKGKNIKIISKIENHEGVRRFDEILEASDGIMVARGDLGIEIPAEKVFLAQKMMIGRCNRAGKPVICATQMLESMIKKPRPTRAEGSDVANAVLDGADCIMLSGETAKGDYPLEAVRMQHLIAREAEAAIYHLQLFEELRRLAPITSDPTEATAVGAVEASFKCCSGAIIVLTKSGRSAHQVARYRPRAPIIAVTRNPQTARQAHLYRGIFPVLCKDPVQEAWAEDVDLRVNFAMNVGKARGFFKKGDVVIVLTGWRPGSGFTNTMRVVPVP

Data set [12] concerns HL-60. As to the kind of experiment: Antitumor activity against human HL60 cells xenografted in zebrafish embryo assessed as inhibition of cell migration at 200 ug/ml measured after 3 days of incubation by CM-Dil staining-based microscopic method relative to control. It counts as functional. In a few lines:
as §3

Data set [13] deals with HL-60. Description: Antitumor activity against human HL60 cells xenografted in zebrafish embryo assessed as inhibition of cell proliferation at 200 ug/ml measured after 3 days of incubation by CM-Dil staining-based microscopic method relative to control. It counts as functional. In a few lines:
as §3

The target of data set [14] is T1, Pyruvate kinase PKM. As to the kind of experiment: Binding affinity to recombinant human PKM2 expressed in Escherichia coli BL21 after overnight incubation by Western blot method. Put shortly: (§7)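 Recombinant PKM1 or PKM2 incubated overnight at 4 °C with biotinylated probe. Biotin adduct detected by Western blot with streptavidin-HRP; loading checked by anti-PKM1/PKM2 blot. Repeated at least three times.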
Target sequence in this assay (P14618 2-531 limits assumed): as above

In data set [15] the target is T1, Pyruvate kinase PKM. Description: Irreversible binding affinity to recombinant human PKM2 expressed in Escherichia coli BL21 assessed as ratio of Kact to Ki. In a few lines:
(§8)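 PKM2 (0.25 μM) incubated with biotinylated probe (20 μM, and other concentrations) for varying times. Time-dependent binding curves fitted for observed rate constants (Kobs) at each concentration. Kobs plotted against concentration to derive kact and Ki under an irreversible-binding model.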
Target sequence in this assay (P14618 2-531 limits assumed): as above

Data set [16] concerns the target T1, Pyruvate kinase PKM. As to the kind of experiment: Binding affinity to recombinant human PKM1 expressed in Escherichia coli BL21 after overnight incubation by Western blot method. Put shortly: as §7
Target sequence in this assay (P14618 2-531 limits assumed): as above
The target in data set [17] is T1, Pyruvate kinase PKM. As to the kind of experiment: Irreversible binding affinity to recombinant human PKM2 expressed in Escherichia coli BL21 at 20 uM incubated for 2 to 150 mins. In a few lines:
as §8
Target sequence in this assay (P14618 2-531 limits assumed): as above

Data set [18] addresses T1, Pyruvate kinase PKM. As to the kind of experiment: Irreversible binding affinity to recombinant human PKM2 expressed in Escherichia coli BL21. Put shortly: as §8
Data set [19] has as its target T1, Pyruvate kinase PKM. As to the kind of experiment: Binding affinity to PKM2 in human HL60 cells at 20 uM after overnight incubation by Western blot method. It counts as cell-based. In a few lines:
as §6
Target sequence in this assay (P14618 2-531 limits assumed): as above

In data set [20] the test system is Pyruvate kinase PKM (Homo sapiens), P14618 [C424S]. As to the kind of experiment: Binding affinity to recombinant human PKM2 C424S mutant expressed in Escherichia coli BL21 after 60 mins by Western blot method.
Pyruvate kinase PKM (Homo sapiens), P14618 [C424S], sequence (P14618 whole entry C424S): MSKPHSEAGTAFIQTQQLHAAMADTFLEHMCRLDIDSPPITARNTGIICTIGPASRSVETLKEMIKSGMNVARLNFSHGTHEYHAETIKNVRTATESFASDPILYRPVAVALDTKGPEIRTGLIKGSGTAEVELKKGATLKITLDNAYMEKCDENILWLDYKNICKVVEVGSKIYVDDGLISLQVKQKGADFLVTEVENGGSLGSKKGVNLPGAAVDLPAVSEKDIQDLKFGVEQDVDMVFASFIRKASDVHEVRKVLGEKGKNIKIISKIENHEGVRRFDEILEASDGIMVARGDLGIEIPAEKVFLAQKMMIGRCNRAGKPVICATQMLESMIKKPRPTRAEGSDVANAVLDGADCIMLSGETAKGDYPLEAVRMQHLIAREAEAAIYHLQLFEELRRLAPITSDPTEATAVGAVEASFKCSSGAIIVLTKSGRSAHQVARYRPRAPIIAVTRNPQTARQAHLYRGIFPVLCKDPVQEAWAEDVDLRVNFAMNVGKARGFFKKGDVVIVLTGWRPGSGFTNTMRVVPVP
Data set [21] concerns the target T1, Pyruvate kinase PKM. As to the kind of experiment: Binding affinity to PKM2 in human HL60 cells at 20 uM after overnight incubation in presence of 200 to 400 uM MCL by silver staining-based streptavidin-agarose pull-down assay. It counts as cell-based. In a few lines:
as §6

Data set [22] deals with T1, Pyruvate kinase PKM. As to the kind of experiment: Binding affinity to recombinant human PKM2 at C424 residue expressed in Escherichia coli BL21 after 60 mins by Western blot method.

The source made the active and inactive calls. The rule behind the calls is not given here.

As for `CC1=C2CC[C@@](C)(O)[C@@H]2[C@H]2OC(=O)[C@@H](CN(C)C)[C@@H]2CC1.O=C(O)/C=C/C(=O)O`, the Activity result with K562, in the data set with HL-60 [3], in the data set listed under Homo sapiens, with HL-60 [5], in the data set on HL60/ADR and in the data set with SW1990 was “Dose-dependent effect” in each case. In addition, the Activity entry in the data set with SH-SY5Y and in the data set on K562/Adr was “Dose-dependent effect” each time. Further, the IC50 in the data set with K562 (K562, 48 h) lay within 3.9 to 16.2 µM; in data set [4] it was 3.9 to 16.2 µM; in the data set with HL-60 [5] (HL-60, 48 h) it was 3.9 to 16.2 µM; in the data set on HL60/ADR it was 3.9 to 16.2 µM; with SW1990 (SW1990, 48 h), 3.9 to 16.2 µM; in the data set with SH-SY5Y, 3.9 to 16.2 µM. Further, the IC50 in the data set with K562/Adr was 3.9 to 16.2 µM. Also, the IC90 was in the range of 16.4 to 54.1 µM in the data set with K562 (K562, 48 h); 16.4 to 54.1 µM in [4]; 16.4 to 54.1 µM in the data set with HL-60 [5] (HL-60, 48 h); 16.4 to 54.1 µM with HL60/ADR; 16.4 to 54.1 µM in the data set on SW1990 (SW1990, 48 h); 16.4 to 54.1 µM with SH-SY5Y. The same molecule gave an IC90 with K562/Adr of 16.4 to 54.1 µM. Moreover, the mortality at 20 ug/ml in [1] was found to be 80%. Also, the “inhibition (INH)” value with HL-60 [2] was determined as 56.44%; with HL-60 [7], 58.1%. Further, the survival at 72 h in [6] came out at 100%.

As for `C=C1C(=O)O[C@H]2[C@H]1CCC(C)=C1CC[C@@](C)(O)[C@@H]12`, the outcome with HL-60 [8] and in the data set with HL-60 [10] was inactive. Moreover, in the data set on HL-60 [9], the outcome was Active.

Consider `CC1=C2CC[C@@](C)(OC(=O)CCCc3cn(CCOCCOCCOCCNC(=O)CCCC[C@H]4SC[C@H]5NC(=O)N[C@H]54)nn3)[C@@H]2[C@H]2OC(=O)[C@@H](C)[C@@H]2CC1`, for which the result at Pyruvate kinase PKM [11] was inactive.

As to `Nc1ccn([C@@H]2O[C@H](CO)[C@@H](O)[C@@H]2O)c(=O)n1` [CYTARABINE], the “inhibition (INH)” value is 44.04% in the data set with HL-60 [12] and 43.28% in the data set on HL-60 [13].

In the case of `C=C1C(=O)O[C@H]2[C@H]1CCC(C)=C1CC[C@@](C)(OC(=O)CCCc3cn(CCOCCOCCOCCNC(=O)CCCC[C@H]4SC[C@H]5NC(=O)N[C@H]54)nn3)[C@@H]12`, the outcome on Pyruvate kinase PKM [14], on Pyruvate kinase PKM [19], on Pyruvate kinase PKM [11] and at Pyruvate kinase PKM [22] was Active. Further, the Ratio at Pyruvate kinase PKM [15] was found to be 1.03 ×10⁴ /M/s. Also, the result (at Pyruvate kinase PKM [16]; in data set [20]; on Pyruvate kinase PKM [21]) was inactive. Besides, the K at Pyruvate kinase PKM [17] came to 0.033 min⁻¹. Also, at Pyruvate kinase PKM [17] (TDE = time-dependent effect), the Activity result is “Tde”. Besides, the Kact at Pyruvate kinase PKM [18] was 0.031 min⁻¹. Further, the Ki at Pyruvate kinase PKM [18] stood at 0.05 µM.
